Assay results: ChEMBL document CHEMBL1641468, “Synthesis of modified siRNA bearing C-5 polyamine-substituted pyrimidine nucleoside in their 3'-overhang regions and its RNAi activity” (Bioorg Med Chem Lett, 2011)
Activity calls are given as the source filed them. The rule behind the calls is not given here.

What was measured:
[1] = Chemical stability of the compound in presence of snake venom phosphodiesterase after 30 mins by RP-HPLC analysis; type: physicochemical; conditions: 0.5 h
Method in brief: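 Each oligoribonucleotide (0.8 nmol) incubated with snake venom phosphodiesterase, a 3'-exonuclease (0.01 U), in 200 mM Tris–HCl pH 8.0 with 100 mM MgCl₂ at 37 °C for 5 and 30 min; mixtures analysed by RP-HPLC, remaining full-length RNA expressed as fraction of total RNA from chromatogram peak areas.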

[2] = target: T1, Hepatocyte nuclear factor 4-alpha (Homo sapiens) (UniProt P41235); experiment: Inhibition of HNF4alpha mRNA expression in human HepG2 cells after 24 hrs by RT-PCR analysis; type: cell-based; conditions: in the assay text read “after 48 hrs” for “after 24 hrs”
T1 sequence (whole entry): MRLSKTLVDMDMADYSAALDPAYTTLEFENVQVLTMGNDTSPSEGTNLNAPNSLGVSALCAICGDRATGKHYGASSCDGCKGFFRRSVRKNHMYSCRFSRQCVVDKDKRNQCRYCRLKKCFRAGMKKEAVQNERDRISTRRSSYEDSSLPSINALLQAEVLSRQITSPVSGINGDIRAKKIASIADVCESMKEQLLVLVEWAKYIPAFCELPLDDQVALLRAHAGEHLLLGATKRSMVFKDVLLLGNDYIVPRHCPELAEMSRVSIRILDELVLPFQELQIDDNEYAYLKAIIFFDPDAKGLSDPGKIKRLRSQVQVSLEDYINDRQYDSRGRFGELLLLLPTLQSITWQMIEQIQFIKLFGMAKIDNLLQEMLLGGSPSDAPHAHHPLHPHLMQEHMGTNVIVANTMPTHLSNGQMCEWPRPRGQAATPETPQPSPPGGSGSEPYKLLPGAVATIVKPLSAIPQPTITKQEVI
Method in brief: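 HepG2 cells were grown in DMEM with 5% FBS at 37 °C and transfected with siRNA using a transfection reagent. After 24 h at 37 °C, the medium was changed to DMEM with 10% FBS and cells were incubated a further 24 h. Total RNA was reverse-transcribed for real-time PCR (40 cycles). HNF4α mRNA was normalized to GAPDH by ΔΔCt and expressed relative to nonsense control siRNA, using the mean Ct of duplicate PCRs from independent cells.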

[3] = target: T1, Hepatocyte nuclear factor 4-alpha (Homo sapiens); experiment: Inhibition of HNF4alpha mRNA expression in human HepG2 cells after 24 hrs by real-time RT-PCR

| SMILES | Stability [1] | Activity [2] | Activity [3] |
| --- | --- | --- | --- |
| NCCN(CCN)CCNC(=O)Cc1cn([C@H]2C[C@H](OP(=O)(O)OC[C@H]3O[C@@H](n4cc(CC(=O)NCCN(CCN)CCN)c(=O)[nH]c4=O)C[C@@H]3O)[C@@H](COP(=O)(O)O[C@@H]3[C@H](O)[C@@H](COP(=O)(O)O[C@H]4[C@@H](O)[C@H](n5cnc6c(N)ncnc65)O[C@@H]4COP(=O)(O)O[C@H]4[C@@H](O)[C@H](n5ccc(N)nc5=O)O[C@@H]4COP(=O)(O)O[C@H]4[C@@H](O)[C@H](n5cnc6c(N)ncnc65)O[C@@H]4COP(=O)(O)O[C@@H]4[C@H](O)[C@@H](COP(=O)(O)O[C@@H]5[C@H](O)[C@@H](COP(=O)(O)O[C@H]6[C@@H](O)[C@H](n7ccc(=O)[nH]c7=O)O[C@@H]6COP(=O)(O)O[C@@H]6[C@H](O)[C@@H](COP(=O)(O)O[C@@H]7[C@H](O)[C@@H](COP(=O)(O)O[C@H]8[C@@H](O)[C@H](n9ccc(=O)[nH]c9=O)O[C@@H]8COP(=O)(O)O[C@@H]8[C@H](O)[C@@H](COP(=O)(O)O[C@H]9[C@@H](O)[C@H](n%10ccc(N)nc%10=O)O[C@@H]9COP(=O)(O)O[C@@H]9[C@H](O)[C@@H](COP(=O)(O)O[C@H]%10[C@@H](O)[C@H](n%11ccc(=O)[nH]c%11=O)O[C@@H]%10COP(=O)(O)O[C@@H]%10[C@H](O)[C@@H](COP(=O)(O)O[C@H]%11[C@@H](O)[C@H](n%12cnc%13c(N)ncnc%13%12)O[C@@H]%11COP(=O)(O)O[C@H]%11[C@@H](O)[C@H](n%12ccc(N)nc%12=O)O[C@@H]%11COP(=O)(O)O[C@@H]%11[C@H](O)[C@@H](COP(=O)(O)O[C@H]%12[C@@H](O)[C@H](n%13cnc%14c(=O)[nH]c(N)nc%14%13)O[C@@H]%12COP(=O)(O)O)O[C@H]%11n%11cnc%12c(=O)[nH]c(N)nc%12%11)O[C@H]%10n%10cnc%11c(=O)[nH]c(N)nc%11%10)O[C@H]9n9cnc%10c(=O)[nH]c(N)nc%109)O[C@H]8n8cnc9c(=O)[nH]c(N)nc98)O[C@H]7n7cnc8c(=O)[nH]c(N)nc87)O[C@H]6n6cnc7c(=O)[nH]c(N)nc76)O[C@H]5n5cnc6c(=O)[nH]c(N)nc65)O[C@H]4n4cnc5c(=O)[nH]c(N)nc54)O[C@H]3n3cnc4c(N)ncnc43)O2)c(=O)[nH]c1=O | Stable | Active | Active |
| Cc1cn([C@H]2C[C@H](OP(=O)(O)OC[C@H]3O[C@@H](n4cc(CC(=O)NCCN(CCN)CCN)c(=O)[nH]c4=O)C[C@@H]3O)[C@@H](COP(=O)(O)O[C@@H]3[C@H](O)[C@@H](COP(=O)(O)O[C@H]4[C@@H](O)[C@H](n5cnc6c(N)ncnc65)O[C@@H]4COP(=O)(O)O[C@H]4[C@@H](O)[C@H](n5ccc(N)nc5=O)O[C@@H]4COP(=O)(O)O[C@H]4[C@@H](O)[C@H](n5cnc6c(N)ncnc65)O[C@@H]4COP(=O)(O)O[C@@H]4[C@H](O)[C@@H](COP(=O)(O)O[C@@H]5[C@H](O)[C@@H](COP(=O)(O)O[C@H]6[C@@H](O)[C@H](n7ccc(=O)[nH]c7=O)O[C@@H]6COP(=O)(O)O[C@@H]6[C@H](O)[C@@H](COP(=O)(O)O[C@@H]7[C@H](O)[C@@H](COP(=O)(O)O[C@H]8[C@@H](O)[C@H](n9ccc(=O)[nH]c9=O)O[C@@H]8COP(=O)(O)O[C@@H]8[C@H](O)[C@@H](COP(=O)(O)O[C@H]9[C@@H](O)[C@H](n%10ccc(N)nc%10=O)O[C@@H]9COP(=O)(O)O[C@@H]9[C@H](O)[C@@H](COP(=O)(O)O[C@H]%10[C@@H](O)[C@H](n%11ccc(=O)[nH]c%11=O)O[C@@H]%10COP(=O)(O)O[C@@H]%10[C@H](O)[C@@H](COP(=O)(O)O[C@H]%11[C@@H](O)[C@H](n%12cnc%13c(N)ncnc%13%12)O[C@@H]%11COP(=O)(O)O[C@H]%11[C@@H](O)[C@H](n%12ccc(N)nc%12=O)O[C@@H]%11COP(=O)(O)O[C@@H]%11[C@H](O)[C@@H](COP(=O)(O)O[C@H]%12[C@@H](O)[C@H](n%13cnc%14c(=O)[nH]c(N)nc%14%13)O[C@@H]%12COP(=O)(O)O)O[C@H]%11n%11cnc%12c(=O)[nH]c(N)nc%12%11)O[C@H]%10n%10cnc%11c(=O)[nH]c(N)nc%11%10)O[C@H]9n9cnc%10c(=O)[nH]c(N)nc%109)O[C@H]8n8cnc9c(=O)[nH]c(N)nc98)O[C@H]7n7cnc8c(=O)[nH]c(N)nc87)O[C@H]6n6cnc7c(=O)[nH]c(N)nc76)O[C@H]5n5cnc6c(=O)[nH]c(N)nc65)O[C@H]4n4cnc5c(=O)[nH]c(N)nc54)O[C@H]3n3cnc4c(N)ncnc43)O2)c(=O)[nH]c1=O | Stable | Active | Active |
